# MPTP block: blocks calcium-induced mitochondrial swelling. isolated mouse mitochondria, Ca2+ swelling absorbance, 30 min. AID 602449. 360,000 compounds, 1.4% hits. inhibition, % at 10 µM;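 active = inhibition of 50% or more, scaled per plate between neutral and stimulator controls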;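 note: 0% = DMSO wells given calcium and 100% = 1 mM EGTA wells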
# L major viab: inhibitors of Leishmania major promastigote growth; Leishmania major promastigotes, resazurin fluorescence viability; inhibition, % at 10 µM; 200,000 compounds, 9% hits; in the data active = inhibition above about 50%;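 note: promastigotes grown with compound for 44 hours at 28 °C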
# Hep lipid drop: hepatic lipid droplet formation modulation. AML12 mouse hepatocytes, oleate lipid droplets, BODIPY imaging. inhibition, % at 6.5 µM. 240,000 compounds, 0.4% hits. AID 1656;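 active = lipid droplet intensity inhibited by at least 50%, with more than 500 cells counted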
#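 Assay system: AML12 hepatocytes (mouse); Probe or stimulus: oleic acid at 100 µM to induce lipid droplet formation; Dosing: compound at 6.5 µM only; Schedule: compound with oleate, overnight; Detection: fluorescence imaging, 20x objective, two fields per well; Measure: % inhibition of lipid droplet signal.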
# T cruzi inh: blocks replication of Trypanosoma cruzi; T. cruzi beta-gal in NIH3T3, luminescence, 90 h; inhibition, % (concentration not given with the values); 300,000 compounds, 1.4% hits;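 active = mean inhibition across valid replicates above about 55%, limit read from the data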;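 note: signal also drops with host cell toxicity which is not excluded here; 0% = plate median of DMSO wells and 100% = zero luminescence signal; higher percent means less beta-gal luminescence so fewer parasites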
#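 Assay system: NIH/3T3 host cells with β-galactosidase reporter T. cruzi; input: 5,000 host fibroblasts per well; compound: single 50 nL compound addition per well in DMSO; timing: ≥90 h infection period, 3 h prior cell attachment; measured by: GalScreen β-gal luminescence, detergent lysis, 60 min; evaluation: percent inhibition of parasite-derived β-gal signal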
# Redox H2O2 prof: compounds producing H2O2 with reducing agent – biochemical, NIH compound library profiling, artefact control for MLSCN library redox annotation, primary screen; DTT-dependent redox cycling H2O2, phenol red/HRP absorbance; 100% = 100 µM peroxide control, 0% = buffer; AID 878; activation, % at 10 µM; 200,000 compounds, 0.03% hits;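 active = activation of at least 50% relative to the plate's high and low controls in the primary single-dose screen; inactive = activation below 50%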;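 note: compound incubated with DTT at 0.8 mM final as the reducing agent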
# An asterisk follows results filed as active; . = no result shown. This is one part of a sample in which hits are shown more often than they occur.
SMILES,MPTP block,L major viab,Hep lipid drop,T cruzi inh,Redox H2O2 prof
COc1ccc([N+](=O)[O-])cc1NC(=O)c1ccc(CN(c2ccccc2)S(C)(=O)=O)cc1,2,3,0,10,0
O=C(/C=C/c1ccc(Cl)cc1Cl)Nc1ccc(CN2CCOCC2)cc1,7,70*,-6,17,0
Cc1cccc(N2C(=O)CC(N3CCN(c4ccccn4)CC3)C2=O)c1 (stereo unspecified),1,-6,3,-19,0
CCOC(=O)c1nnc(-c2ccc(C)cc2)nc1Sc1ccc(Cl)cc1,0,54*,-1,-16,0
CS(=O)(=O)c1ccc2nc(NC(=O)C3=NN(c4ccccc4)C(=O)CC3)sc2c1,1,.,8,-10,.
O=C(COC(=O)CCC(=O)c1cccs1)Nc1cccc(F)c1,0,.,.,.,.
Fc1cccc(C[n+]2csc3ccccc32)c1,-3,6,.,55*,1
COc1ccc(OC)c(NC(=O)c2ccccc2OC(C)=O)c1,1,.,.,-22,.
COc1ccc(CCN(C)Cc2ccc(OCc3ccccc3)c(OC)c2)cc1OC,2,64*,.,54,-5
C=CCN(CC=C)CCOc1cccc2ccccc12,0,62*,-2,2,0
COc1cccc(C2CC(c3cccs3)=NN2C(=O)CCC(=O)O)c1OC (stereo unspecified),0,.,8,-12,.
C=CCNc1ncnc2c1[nH]c1ccc(C)cc12,44,83*,-12,16,0
COc1ccc(CCNC(=O)c2ccc(NS(=O)(=O)c3ccc4[nH]c(=O)[nH]c4c3)cc2)cc1,1,.,.,-15,.
CNCCCCOc1ccccc1-c1ccccc1,1,39,21,13,1
O=C(C1CCCN(S(=O)(=O)c2cccc3nonc23)C1)N1CCN(c2cccc(Cl)c2)CC1 (stereo unspecified),0,93*,3,36,0
O=C(O)c1cc(O)ccc1NC(=O)c1cccc2ccccc12,2,.,7,2,.
CCc1ccc2[nH]c(=O)c(CN(Cc3ccccc3OC)C(=O)Nc3ccccc3OC)cc2c1,-2,16,20,62*,0
COC(=O)C(C)(C)ONC(=O)Nc1ccccc1Br,-2,69*,-16,4,0
CS(=O)(=O)c1nc(-c2ccccc2)c(-c2ccccc2)[nH]1,1,-6,-7,2,0
O=C(NCc1ccccc1Cl)c1ccc2c(c1)OCO2,-1,.,20,-16,.
CCn1c(CNc2nc3ccccc3n2C(C)C)nc2ccccc21,2,100*,-27,-5,0
C/C(=N\NC(=O)c1cccc(S(=O)(=O)N2CCCC2)c1)c1ccco1,-1,-5,-2,-2,0
Cc1ccc(Cn2ncc3c(N4CCN(c5ccccc5C)CC4)ncnc32)cc1,2,22,-11,59*,4
COC(=O)c1ccccc1NC(=O)C1=CC(c2cccs2)=NS(=O)(=O)N1C,1,.,-5,3,.
c1ccc2c(NCCc3c[nH]c4ccccc34)c3ccccc3nc2c1,2,.,-4,63*,.
SMILES,MPTP block,L major viab,Hep lipid drop,T cruzi inh,Redox H2O2 prof
COc1ccc2nc(Nc3nc(CSc4ccc(C)cc4)cc(=O)[nH]3)nc(C)c2c1,0,65*,20,30,-1
Cc1cc(C(=S)N2CCOCC2)c(C)n1-c1ccc(Cl)cc1,2,6,-15,-10,0
Cc1ccccc1-c1nc(CN2CCCC(C(=O)NCCCN3CCOCC3)C2)c(C)o1 (stereo unspecified),0,18,.,66*,-5
O=C(NC1CCN(Cc2ccccc2)CC1)c1ccccc1,0,.,-1,56*,.
Cc1c(/C=N/NC(=O)CNc2ccccc2)c2ccccn2c1C(=O)c1ccncc1,-2,100*,12,37,0
O=C1CS/C(=N/N=C/c2ccc(OS(=O)(=O)c3ccccc3)cc2)N1,-2,5,0,-17,0
CCc1nn(CC(=O)NCCCc2ccccc2)c(=O)c2cc3cc(F)ccc3n12,0,.,21,-1,.
COc1ccc(C(O)C(CN2CCOCC2)c2ccccc2)cc1F (stereo unspecified),0,86*,-3,5,2
Cc1ccc2nc(SCC(=O)N(CC(C)C)c3c(N)n(Cc4ccccc4)c(=O)[nH]c3=O)[nH]c2c1,0,.,-10,-9,.
O=C(O)CCSc1ccccn1,-1,-3,19,-12,1
CCOC(=O)c1cc2c(=O)n3ccccc3nc2n(Cc2ccco2)c1=NC(=O)c1cccnc1,0,40,.,14,-4
CC(C)CNC(=O)c1ccc(NC(=O)c2cccs2)cc1,2,52*,-27,5,.
COc1ccccc1NC(=S)N1CCC(NC(=O)NC23CC4CC(CC(C4)C2)C3)CC1,2,97*,.,1,-8
Cc1ccsc1/C=C(\CC(=O)O)c1nc2ccccc2o1,0,.,0,2,.
Cc1cc(N2CCN(C)CC2)nc2ccc(NC(=S)N3CCN(c4ccccn4)CC3)cc12,-1,95*,-4,43,-2
CC(=O)c1cc(CN2CCC(n3nccc3NC(=O)c3ccccc3)CC2)cs1,0,.,-8,12,.
CC1C/C(=C/c2cccn2C)C(=O)/C(=C/c2cccn2C)C1 (stereo unspecified),3,86*,7,13,1
CC(=O)N(CCCc1ccc(C(C)(C)C)cc1)CCCN(C)C,3,99*,.,73*,0
Cc1ccc(-n2ncc(C(=O)Nc3cc(Cl)cc(Cl)c3)c2C2CCNCC2)cc1C,2,101*,-142,55*,-1
CN1CCN(CC2(O)CCN(S(=O)(=O)c3ccc(Cl)cc3)CC2)CC1,-2,100*,4,72*,-2
COc1ccc(CCNC(=O)CCCn2c(=S)[nH]c3ccsc3c2=O)cc1OC,-1,.,.,.,.
O=[N+]([O-])C(/C=C(\Cl)[N+](=O)[O-])=C1N(Cc2ccc(Cl)nc2)CCN1Cc1ccc(Cl)nc1,0,7,.,-13,1
Cc1ccc(C(=O)O)cc1NC(=O)CCc1c(C)noc1C,-1,.,.,.,.
O=C1CCCC2=C1C(c1cccs1)n1nc(SCc3ccccc3F)nc1N2 (stereo unspecified),0,91*,0,19,3
COc1ccc(NS(=O)(=O)c2ccc(NC(=S)NC(=O)c3ccc(Br)cc3)cc2)nn1,1,85*,-12,-2,0
O=[N+]([O-])c1ccccc1N/N=C1\CC2CC=CC12 (stereo unspecified),-1,-9,6,6,-2
CC(C)CCN1CCN(C2CCN(c3ccc4c(c3)OCO4)CC2)CC1CCO (stereo unspecified),1,6,6,66*,0
CC(C)Oc1ccc(CN2CCCC(CO)(Cc3ccccc3)C2)cc1CO (stereo unspecified),3,.,-23,17,.
Cc1ccc(Cn2cccc(NC(=O)NC3CCCCC3)c2=O)cc1,-1,86*,.,2,3
CCCC[C@@H]1CNC(=O)C(=O)N1CCc1cccc(F)c1,-1,.,.,.,.

# From PubChem BioAssay
